Results as given in PMC11419141 (bioRxiv, 2024).
Entries after “also recorded” stand apart in the source; their conditions may differ.

Columns and labels:
[1] = Total antioxidant capacity; conditions: CUPRAC, Trolox equivalent, at any one concentration tested, n=2
Method in brief: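 Test compounds from DMSO stocks were dispensed acoustically as a 7-concentration series in 384-well plates. Freshly prepared Cu(II)-neocuproine reagent was added, mixed at 650 rpm for 2 min, then incubated sealed at 25 °C. A450 of the Cu(I)-neocuproine chelate was read at 1.5 h and 3 h. A Trolox standard curve was run on every plate, with values expressed as Trolox equivalents (mM). Fold over Trolox was taken as the ratio of linear-regression coefficients; n=2.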

[2] = system: Nrf2-ARE signaling pathway in HepG2-ARE-Luc cells; experiment: ARE-Luciferase reporter assay for Nrf2 activation in HepG2 cell line; assay type: cell-based; conditions: Figure 5B at 10 μM
Method in brief: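 HepG2 cells stably carrying an ARE-driven firefly luciferase reporter, seeded at 10,000 cells/well in complete medium (384-well). Test compounds given as a 7-concentration series for 18 h at 37 °C, 5% CO2. Controls were TBHQ and sulforaphane (positive) and DMSO vehicle. Luminescence was read after Steady-Glo for 30 min. Fold induction was taken as treated/vehicle ×100, with vehicle set at 100%; n=2.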

HepG2 cell line = experiment: Compound cytotoxicity in ARE assay in HepG2 cell line; assay type: cell-based
[3] = system: CXCR4-dependent NL4-3 virus; experiment: Anti-HIV TZM-bl assay, NL4-3 virus; assay type: cell-based, HIV-1; conditions: concentration not stated (any one concentration, Figure 6)
Method in brief: (§1)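 TZM-bl cells (HeLa-derived; CD4, CCR5 and CXCR4; Tat-driven luciferase) kept in DMEM with 10% heat-inactivated FBS and gentamicin. Cells seeded at 5000/well onto test compound, then given virus with 8 μg/ml DEAE-dextran. Inoculum was 150,000 RLU equivalents for NL4-3 and 20,000 for BaL.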

CCR5-dependent BaL virus = experiment: Anti-HIV TZM-bl assay, BaL virus; assay type: cell-based, HIV-1; conditions: concentration not stated (any one concentration, Figure 6)
Method in brief: as §1

TZM-bl cells = experiment: Cytotoxicity to cells in the anti-HIV assay; assay type: cell-based; conditions: toxic to cells in anti-HIV assay
[4] = system: Staphylococcus aureus subsp. aureus Rosenbach, ATCC 29213; experiment: Antibacterial growth assay, S. aureus; assay type: cell-based; conditions: for Antibacterial activity against S. aureus: in higher doses (100 μM); for Inhibition of growth of S. aureus: at a concentration of 11.1 μM
Method in brief: (§2)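 A single colony was grown overnight in cation-adjusted Mueller Hinton broth at 37 °C, 250 rpm, then diluted 100-fold. Cultures were grown for 24 h at 37 °C with test compound as a 7-concentration series. A600 was read, followed by a BacTiter-Glo ATP luminescence read. % growth inhibition was normalized to vancomycin/amikacin positive controls and DMSO negative control.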

Mycobacterium smegmatis = experiment: Antibacterial growth assay, M. smegmatis; assay type: cell-based; conditions: at a high concentration of 300 μM
Method in brief: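 Mycobacterium smegmatis grown in Middlebrook 7H9 with OADC at 37 °C, 250 rpm, with test compound as a 7-concentration series. A600 read at 24 h and 48 h, then an ATP luminescence read with BacTiter-Glo. % growth inhibition normalized to vancomycin/amikacin positive controls and DMSO negative control.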

[5] = system: Klebsiella pneumoniae subsp. pneumoniae, ATCC 27736; experiment: Antibacterial growth assay, K. pneumoniae; assay type: cell-based; conditions: at a concentration of 300 μM
Method in brief: as §2

In the case of `O=C1C[C@@H](c2ccc(O)cc2)Oc2cc(O)cc(O)c21` [Naringenin], the “Total antioxidant capacity (TAC) relative to Trolox” value [1] is reported as “on the same range as Trolox”, the ARE activation [2] is reported as “activated ARE activity” and the “Cytotoxicity to the cells in ARE assay” value (HepG2 cell line) is reported as “non-cytotoxic to cells”.
With `O=c1c(O)c(-c2ccc(O)cc2)oc2cc(O)cc(O)c12` [Kaempferol] the ARE activation [2] was “activated ARE activity; also recorded: highest level of ARE activation”, the “Cytotoxicity to the cells in ARE assay” value (HepG2 cell line) was “non-cytotoxic to the cells” and the “Inhibition of HIV strain NL4-3” value [3] was “more than 65%”. For the same compound, the “Inhibition of HIV strain BaL” value (CCR5-dependent BaL virus) was “didn’t significantly inhibit” and the Cytotoxicity concentration (TZM-bl cells) was 11.00 ± 0.62 µM.
With `O=c1cc(-c2ccc(O)c(O)c2)oc2cc(O)cc(O)c12` [Luteolin] the ARE activation [2] was “activated ARE activity”, the “Inhibition of HIV strain NL4-3” value [3] was “more than 90%” and the “Inhibition of HIV strain BaL” value (CCR5-dependent BaL virus) was “more than 90%”. The Cytotoxicity concentration (TZM-bl cells) was 4.28 ± 0.45 µM.
In the case of `COc1cc(-c2oc3cc(O)cc(O)c3c(=O)c2O)ccc1O` [Isorhamnetin], the “Total antioxidant capacity (TAC) relative to Trolox” value [1] is reported as “greater than 5 fold” and the Cytotoxicity concentration (TZM-bl cells) is reported as 3.042 ± 0.27 µM.
For `OC[C@H]1O[C@@H](Oc2cc3c(O)cc(O)cc3[o+]c2-c2ccc(O)c(O)c2)[C@H](O[C@@H]2OC[C@@H](O)[C@H](O)[C@H]2O)[C@@H](O)[C@@H]1O` [Cyanidin 3-O-sambubioside], the “Total antioxidant capacity (TAC) relative to Trolox” value [1] was “greater than 5 fold”, the “Antibacterial activity against S. aureus” value [4] was “showed antibacterial activity” and the “Inhibition of M. smegmatis” value (Mycobacterium smegmatis) was “more than 50%”.
In the case of `O=c1c(O[C@@H]2O[C@H](CO)[C@@H](O)[C@H](O)[C@H]2O)c(-c2ccc(O)c(O)c2)oc2cc(O)cc(O)c12` [Quercetin-3-β-D-glucoside (hirsutrin), Quercetin-3-β-D-glucoside], the “Total antioxidant capacity (TAC) relative to Trolox” value [1] is reported as “greater than 5 fold”.
With `COc1cc(-c2oc3cc(O)cc(O)c3c(=O)c2O[C@@H]2O[C@H](CO)[C@@H](O)[C@H](O)[C@H]2O)ccc1O` [Isorhamnetin 3-O-glucoside] the “Total antioxidant capacity (TAC) relative to Trolox” value [1] was “on the same range as Trolox”, the ARE activation [2] was “activated ARE activity” and the “Cytotoxicity to the cells in ARE assay” value (HepG2 cell line) was “non-cytotoxic to the cells”.
With `OC[C@H]1O[C@@H](Oc2cc3c(O)cc(O)cc3[o+]c2-c2ccc(O)c(O)c2)[C@H](O)[C@@H](O)[C@H]1O` [Cyanidin 3-O-galactoside] the “Total antioxidant capacity (TAC) relative to Trolox” value [1] was “greater than 5 fold”.
For `O=C(O)c1cc(O)c(O)c(O)c1` [Gallic acid], the “Total antioxidant capacity (TAC) relative to Trolox” value [1] was “greater than 5 fold” and the Cytotoxicity concentration (TZM-bl cells) was 80.42 ± 0.57 µM.
For `C[C@@H]1O[C@@H](OC[C@H]2O[C@@H](Oc3cc4c(O)cc(O)cc4[o+]c3-c3ccc(O)c(O)c3)[C@H](O)[C@@H](O)[C@@H]2O)[C@H](O)[C@H](O)[C@H]1O` [Cyanidin 3-O-rutinoside], the “Total antioxidant capacity (TAC) relative to Trolox” value [1] was “greater than 5 fold”, the “Inhibition of growth of S. aureus” value [4] was “more than 50%” and the “Inhibition of M. smegmatis” value (Mycobacterium smegmatis) was “more than 50%”.
For `OC[C@H]1O[C@@H](Oc2cc3c(O)cc(O)cc3[o+]c2-c2ccc(O)cc2)[C@H](O)[C@@H](O)[C@@H]1O` [Pelargonidin 3-O-glucoside], the “Antibacterial activity against S. aureus” value [4] was “showed antibacterial activity” and the “Inhibition of growth of K. pneumoniae” value [5] was “more than 50%”.
With `O=c1c(O)c(-c2cc(O)c(O)c(O)c2)oc2cc(O)cc(O)c12` [Myricetin] the “Total antioxidant capacity (TAC) relative to Trolox” value [1] was “greater than 5 fold” and the Cytotoxicity concentration (TZM-bl cells) was “higher than 100 μM”.
With `OC[C@H]1O[C@@H](O[C@H]2[C@H](Oc3cc4c(O)cc(O)cc4[o+]c3-c3ccc(O)c(O)c3)O[C@H](CO)[C@@H](O)[C@@H]2O)[C@H](O)[C@@H](O)[C@@H]1O` [Cyanidin 3-O-sophoroside] the “Total antioxidant capacity (TAC) relative to Trolox” value [1] was “greater than 5 fold”, the “Antibacterial activity against S. aureus” value [4] was “showed antibacterial activity” and the “Inhibition of growth of K. pneumoniae” value [5] was “more than 50%”.
With `O=C(/C=C/c1ccc(O)c(O)c1)O[C@@H]1C[C@@](O)(C(=O)O)C[C@@H](O)[C@@H]1O` [Neochlorogenic acid (3-caffeoylquinic acid)] the “Total antioxidant capacity (TAC) relative to Trolox” value [1] was “greater than 5 fold”.
With `COc1cc(/C=C/C(=O)O)ccc1O` [Ferulic acid] the “Total antioxidant capacity (TAC) relative to Trolox” value [1] was “on the same range as Trolox”.
With `C[C@@H]1O[C@@H](OC[C@H]2O[C@@H](Oc3cc4c(O)cc(O)cc4[o+]c3-c3cc(O)c(O)c(O)c3)[C@H](O)[C@@H](O)[C@@H]2O)[C@H](O)[C@H](O)[C@H]1O` [Delphinidin 3-O-rutinoside] the “Total antioxidant capacity (TAC) relative to Trolox” value [1] was “greater than 5 fold” and the “Inhibition of growth of S. aureus” value [4] was “more than 50%”.
In the case of `OC[C@H]1O[C@@H](Oc2cc3c(O[C@@H]4O[C@H](CO)[C@@H](O)[C@H](O)[C@H]4O)cc(O)cc3[o+]c2-c2ccc(O)c(O)c2)[C@H](O)[C@@H](O)[C@@H]1O` [Cyanidin 3,5-O-diglucoside], the “Total antioxidant capacity (TAC) relative to Trolox” value [1] is reported as “greater than 5 fold”.
`Oc1cc(O)c2c(c1)O[C@H](c1ccc(O)c(O)c1)[C@H](O)C2` [(-)-Epicatechin] gave an inhibition at 300 µM ([4]; Staphylococcus aureus, ATCC29213, read-out: Inhibition against S. aureus) of over 50%.
For `O=C(O)C=Cc1ccc(O)cc1` [p-Coumaric acid], the “Total antioxidant capacity (TAC) relative to Trolox” value [1] was “on the same range as Trolox”.
In the case of `COc1cc(-c2[o+]c3cc(O)cc(O)c3cc2O[C@@H]2O[C@H](CO)[C@@H](O)[C@H](O)[C@H]2O)ccc1O` [Peonidin 3-O-glucoside], the “Antibacterial activity against S. aureus” value [4] is reported as “showed antibacterial activity” and the “Inhibition of growth of K. pneumoniae” value [5] is reported as “more than 50%”.
In the case of `C[C@H]1O[C@H](OC[C@H]2O[C@@H](Oc3c(-c4ccc(O)cc4)oc4cc(O)cc(O)c4c3=O)[C@H](O)[C@@H](O)[C@@H]2O)[C@@H](O)[C@@H](O)[C@@H]1O` [Kaempferol 3-O-rutinoside], the “Total antioxidant capacity (TAC) relative to Trolox” value [1] is reported as “on the same range as Trolox”.
For `OC[C@H]1O[C@@H](Oc2cc3c(O)cc(O)cc3[o+]c2-c2ccc(O)c(O)c2)[C@H](O)[C@@H](O)[C@@H]1O` [Cyanidin 3-O-glucoside], the “Total antioxidant capacity (TAC) relative to Trolox” value [1] was “greater than 5 fold” and the “Inhibition of growth of S. aureus” value [4] was “more than 50%”.
In the case of `O=c1c(O[C@@H]2O[C@H](CO)[C@H](O)[C@H](O)[C@H]2O)c(-c2ccc(O)c(O)c2)oc2cc(O)cc(O)c12` [Hyperoside (Quercetin 3-galactoside), Hyperoside (quercetin 3-galactoside)], the “Total antioxidant capacity (TAC) relative to Trolox” value [1] is reported as “greater than 5 fold”.
With `O=c1c(O)c(-c2ccc(O)c(O)c2)oc2cc(O)cc(O)c12` [Quercetin] the “Total antioxidant capacity (TAC) relative to Trolox” value [1] was “greater than 5 fold”, the ARE activation [2] was “activated ARE activity” and the “Cytotoxicity to the cells in ARE assay” value (HepG2 cell line) was “non-cytotoxic to the cells”. For the same compound, the “Inhibition of HIV strain NL4-3” value [3] was “more than 65%”, the “Inhibition of HIV strain BaL” value (CCR5-dependent BaL virus) was “didn’t significantly inhibit” and the Cytotoxicity concentration (TZM-bl cells) was 26.41 ± 3.91 µM. The “Antibacterial activity against S. aureus” value [4] was “showed antibacterial activity”.
With `O=c1c(O[C@@H]2O[C@H](CO)[C@@H](O)[C@H](O)[C@H]2O)c(-c2ccc(O)cc2)oc2cc(O)cc(O)c12` [Kaempferol 3-glucoside, Kaempferol 3-glucoside (astragalin)] the “Total antioxidant capacity (TAC) relative to Trolox” value [1] was “on the same range as Trolox”.
